Source: PubChem BioAssay (several laboratories)
This is a sample that favours compounds with a hit; in the whole collection about 2.6% have one here.
ABHD5-PLIN5 inh: ABHD5-PLIN5 interaction inhibitors, primary screen, cell lysate, split luciferase complementation, luminescence. Split G. princeps luciferase complementation, 4 h. inhibition, % at 4 µM. 360,000 tested, 0.78% active. AID 602281, 2012;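 active = inhibition above the mean inhibition across every tested compound plus 3 SD, cut at about 22% in these data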
Target sequence (Q00G26 whole entry, looked up): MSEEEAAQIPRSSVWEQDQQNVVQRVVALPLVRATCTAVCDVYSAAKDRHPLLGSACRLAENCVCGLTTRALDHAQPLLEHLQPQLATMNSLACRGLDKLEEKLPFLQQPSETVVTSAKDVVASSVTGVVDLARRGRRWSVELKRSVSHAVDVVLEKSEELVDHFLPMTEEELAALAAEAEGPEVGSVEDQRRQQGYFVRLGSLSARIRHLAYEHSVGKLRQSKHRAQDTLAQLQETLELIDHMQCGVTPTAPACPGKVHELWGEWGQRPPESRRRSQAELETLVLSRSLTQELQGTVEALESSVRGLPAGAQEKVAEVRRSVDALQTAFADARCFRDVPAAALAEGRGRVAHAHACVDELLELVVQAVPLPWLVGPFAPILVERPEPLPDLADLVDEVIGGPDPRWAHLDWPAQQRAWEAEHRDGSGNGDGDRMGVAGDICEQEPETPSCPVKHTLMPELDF
Target sequence (Q8WTS1 whole entry, looked up): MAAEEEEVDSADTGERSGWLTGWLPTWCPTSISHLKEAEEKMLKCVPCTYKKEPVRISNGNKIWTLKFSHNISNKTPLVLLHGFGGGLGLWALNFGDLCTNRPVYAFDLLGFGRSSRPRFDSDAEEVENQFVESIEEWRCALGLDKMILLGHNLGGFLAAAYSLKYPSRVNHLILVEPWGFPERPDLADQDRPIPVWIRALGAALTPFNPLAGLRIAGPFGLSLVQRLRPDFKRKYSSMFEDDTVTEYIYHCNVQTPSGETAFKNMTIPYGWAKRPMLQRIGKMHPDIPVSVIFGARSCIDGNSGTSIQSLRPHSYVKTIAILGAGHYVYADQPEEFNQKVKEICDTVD
NadD inh: inhibitors of S. aureus NadD, primary screen, biochemical, colorimetric, uHTS; 360,000 tested, 0.78% active; Nicotinate-nucleotide adenylyltransferase NadD (Staphylococcus aureus N315); purified NadD enzyme, colorimetric absorbance read-out; inhibition, % at 20 µM; in the data active = inhibition above about 26%
HCV core dimer: inhibitors of HCV core protein dimerization, primary screen, biochemical, TR-FRET, high-throughput; TR-FRET GST/Flag-core106 dimerization, 1536-well; 300,000 tested, 0.33% active; inhibition, % at 5 µM;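 active = inhibition above the mean of all tested compounds plus 3 SD, set per screening campaign, cut at about 45% in these data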
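System: GST/Flag-tagged HCV core106 proteins. Incubation: compound-protein-antibody incubation 4 h at 22.5 °C. Technique: HTRF with 340 nm excitation, 617/671 nm emission. Medium: KF-containing HEPES buffer, pH 7.45, DTT, CHAPS, BSA. Read-out: inhibition (%) from 671 over 617 nm ratio. Also added: Eu(K)-anti-GST 90 ng/mL plus XL665-anti-Flag 1 µg/mL.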
rCAG binder: binders of r(CAG) RNA repeats, primary screen, biochemical, fluorescence; inhibition, % at 3 µM; 370,000 tested, 1.3% active; r(CAG) RNA repeat, TO-PRO-1 dye displacement fluorescence; AID 651821, 2012;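 active = inhibition above the plate cutoff, the mean of all test compounds on that plate plus 3 SD, cut at about 35% in these data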;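 note: higher means more dye released from RNA so lower well fluorescence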
ABHD5 PLIN5 conf: ABHD5-PLIN5 interaction inhibitors, confirmation, biochemical, luminescence | shares compounds with ABHD5-PLIN5 inh | inhibition, % at 4 µM | 2,200 tested, 67% active | AID 651612, 2012; in the data active = inhibition above about 23%
HNF4 counter: HNF4 dimerization inhibitors, counter-screen for ABHD5-PLIN5 interaction inhibitor project, biochemical, split-luciferase complementation, luminescence; inhibition, % at 4 µM; 2,200 tested, 77% active; shares compounds with ABHD5-PLIN5 inh; AID 651674, 2012;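 active = mean inhibition across replicate wells exceeding the computed hit threshold, cut at about 13% in these data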;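 note: light from luciferase halves that rejoin when HNF4 fusion proteins dimerize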
Of the large screens only hits and unclear results are named; the others gave an inactive call (follow-up assays come after a bar, where shown).

O=[N+]([O-])c1ccc(C2CC(c3ccccc3)=Nc3ccccc3S2)cc1 (centres undefined)	ABHD5-PLIN5 inh 79 | ABHD5 PLIN5 conf 26 | HNF4 counter 88
COc1ccc(CN2C(=O)[C@@](O)(c3cccn3C)c3cc(F)ccc32)cc1	none (no result: ABHD5-PLIN5 inh, NadD inh, HCV core dimer)
CC(C)N1CCCCC(NC(=O)c2cccc(C(F)(F)F)c2)C1=O (centres undefined)	none (no result: ABHD5-PLIN5 inh, NadD inh, HCV core dimer)
Cc1cccc(C)c1NC(=O)C(c1ccncc1)n1c(=O)c(-c2ccco2)nc2ccccc21 (centres undefined)	ABHD5-PLIN5 inh 56 (no result: NadD inh, HCV core dimer) | ABHD5 PLIN5 conf 23 | HNF4 counter inactive
O=C(c1ccccc1)C(CN1CCCCC1)c1ccccc1 (centres undefined)	ABHD5-PLIN5 inh 29 (no result: HCV core dimer) | ABHD5 PLIN5 conf inactive | HNF4 counter 95
COCC1CN(CCc2ccc(F)cc2)S(=O)(=O)c2c(F)cccc2O1 (centres undefined)	none (no result: ABHD5-PLIN5 inh, NadD inh, HCV core dimer)
O=C(C=Cc1ccccc1)CC(c1ccccc1)N1CCOCC1 (centres undefined)	ABHD5-PLIN5 inh 77 (no result: HCV core dimer) | ABHD5 PLIN5 conf 100 | HNF4 counter 95
COc1ccc(Cl)cc1N/C(N)=N/c1nc(CSc2ccc(C)cc2)cc(=O)[nH]1	ABHD5-PLIN5 inh 104 | ABHD5 PLIN5 conf inactive | HNF4 counter inactive
CCOc1cc(/C=N/NC(=O)c2ccc(CN3CCOCC3)cc2)ccc1OC	none
CCOc1ccc(C(c2c(O)nc(SC)[nH]c2=O)c2c(O)nc(SC)[nH]c2=O)cc1	ABHD5-PLIN5 inh 34 | ABHD5 PLIN5 conf 83 | HNF4 counter 77
O=C(/C=C/c1ccco1)c1cccc([N+](=O)[O-])c1	ABHD5-PLIN5 inh 29, rCAG binder 39 (no result: HCV core dimer) | ABHD5 PLIN5 conf 46 | HNF4 counter 30
O=C(N/N=C/C=C/c1ccco1)c1ccccc1Cl	ABHD5-PLIN5 inh 33 | ABHD5 PLIN5 conf 32 | HNF4 counter 37
CN(CC(=O)Nc1c(Cl)cccc1Cl)C(=O)c1cccc(-n2cccc2)c1	none
Cc1ccc(-c2nn(-c3ccccc3)cc2CN(Cc2ccccc2)C(=O)c2ccco2)o1	ABHD5-PLIN5 inh 38 | ABHD5 PLIN5 conf inactive | HNF4 counter 21
O=C(/C=C/c1ccc(Br)cc1)c1ccc(NC(=O)c2ccco2)cc1	ABHD5-PLIN5 inh 29 | ABHD5 PLIN5 conf 61 | HNF4 counter 46
Cc1ccc(NC(CC(=O)c2ccccc2)C(=O)O)cc1Cl (centres undefined)	ABHD5-PLIN5 inh 29 | ABHD5 PLIN5 conf inactive | HNF4 counter 40
CSc1nc(O)c(C(c2ccc(O)cc2)c2c(O)nc(SC)[nH]c2=O)c(=O)[nH]1	ABHD5-PLIN5 inh 50 | ABHD5 PLIN5 conf 83 | HNF4 counter 81
Cc1ccc(-c2ccc(SCC(=O)Nc3cc(C)on3)nn2)cc1	ABHD5-PLIN5 inh 55 | ABHD5 PLIN5 conf inactive | HNF4 counter inactive
Fc1ccc(C2CC(c3ccco3)=Nc3ccccc3S2)cc1 (centres undefined)	ABHD5-PLIN5 inh 46 | ABHD5 PLIN5 conf inactive | HNF4 counter 69
O=C(O)c1ccc(COc2ccc(CO)cc2Cl)cc1	none
O=C(Nc1nc(-c2ccc3ccccc3c2)cs1)c1ccc(N2C(=O)CCC2=O)cc1	none
COC(=O)[C@]12C[C@H](CC(=O)NCCC(C)C)C(=O)N(Cc3cccc4ccccc34)C1=C[C@H](C(C)(C)C)O[C@@H]2C	none (no result: ABHD5-PLIN5 inh, NadD inh, HCV core dimer)
N#C/C(=C/c1ccc(OCc2ccc(C(=O)O)cc2)c(Br)c1)c1cccc(F)c1	none
O=C1CSc2ccc(C(=O)N3CCCC(C(=O)N4CCCCC4)C3)cc2N1 (centres undefined)	none (no result: ABHD5-PLIN5 inh, NadD inh, HCV core dimer)
COc1cccc(C(=O)/C=C/Nc2ccc(S(=O)(=O)Nc3ncccn3)cc2)c1	none
Cc1ccc2c(c1)/C(=C/c1ccc(F)cc1)C(=O)N2	ABHD5-PLIN5 inh 34 | ABHD5 PLIN5 conf 45 | HNF4 counter 36
COc1ccc(C2SCC(=O)N2c2nc3ccccc3s2)cc1 (centres undefined)	none
COc1ccc2c(c1)/C(=C/c1cc(OC)c(OC)c(OC)c1)C(=O)N2	ABHD5-PLIN5 inh 36 (no result: HCV core dimer) | ABHD5 PLIN5 conf 49 | HNF4 counter 44
COC(=O)[C@]12C[C@H](CC(=O)NCC3CCCCC3)C(=O)N(CCC3=CCCCC3)C1=C[C@H](C(C)C)O[C@@H]2C1CC1	none (no result: ABHD5-PLIN5 inh, NadD inh, HCV core dimer)
CSCCC(c1nc2ccccc2[nH]1)n1c(=O)c(-c2ccco2)nc2ccccc21 (centres undefined)	ABHD5-PLIN5 inh 34 (no result: NadD inh, HCV core dimer) | ABHD5 PLIN5 conf 34 | HNF4 counter 40
CCOC(=O)C1=C(O)/C(=C/c2ccc(-c3ccccc3C(=O)O)o2)SC1=Nc1ccc(C)cc1	ABHD5-PLIN5 inh 27 (no result: HCV core dimer) | ABHD5 PLIN5 conf inactive | HNF4 counter inactive
O=C(/C=C/c1ccc(-c2ccccc2[N+](=O)[O-])o1)c1ccco1	ABHD5-PLIN5 inh 30 | ABHD5 PLIN5 conf 64 | HNF4 counter 48
C#CCOCCOCCOCCNc1nc(N2CCN(C(=O)CCCCCCCCCCNC(=O)[C@@H](CCSC)n3cc(CCO)nn3)CC2)nc(N2CCN(C(=O)CCCCCCCCCCNC(=O)[C@H](CO)n3cc(CCCCCN)nn3)CC2)n1	ABHD5-PLIN5 inh 46 (no result: rCAG binder) | ABHD5 PLIN5 conf inactive | HNF4 counter inactive
C#CCOCCOCCOCCNc1nc(N2CCOCC2)nc(N2CCN(C(=O)CCCCCCCCCCNC(=O)[C@H]([C@@H](C)CC)n3cc(CCCCN=C(N)N)nn3)CC2)n1	ABHD5-PLIN5 inh 34 | ABHD5 PLIN5 conf inactive | HNF4 counter inactive
CCOc1ccc(C(C)=O)cc1N1C(=O)C2C3C=CC(O3)C2C1=O (centres undefined)	ABHD5-PLIN5 inh 30 (no result: rCAG binder) | ABHD5 PLIN5 conf inactive | HNF4 counter 80
Cc1cc(Nc2cc(C(F)(F)F)cc(C(F)(F)F)c2)cc(=O)n1-c1cc(C(F)(F)F)cc(C(F)(F)F)c1	none (no result: ABHD5-PLIN5 inh, NadD inh, HCV core dimer)
CC1CCN(CCOc2cccc(Br)c2)CC1	none
